Experimental data from ChEMBL document CHEMBL1944534, “New heterocyclic compounds from 1,2,4-triazole and 1,3,4-thiadiazole class bearing diphenylsulfone moieties. Synthesis, characterization and antimicrobial activity evaluation” (2012).
In brackets after ≈: the same amount, converted by molar mass.

Tests used:
Type in all cases: functional
Candida albicans = test: Antifungal activity against Candida albicans ATCC 90028 after 24 hrs by broth microdilution method; settings: ATCC 90028, 24 h
Summary of the method: (§1)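 Two-fold dilutions (1/2 to 1/1024) of a 2048 µg/mL DMSO stock made in Sabouraud broth. Yeast inoculum from colonies of 24 h Sabouraud dextrose agar culture, 0.5 McFarland, diluted in sterile water to 10^5 CFU/mL and added in equal volume to broth. Incubated 37 °C, 24 h (C. albicans) or 48 h (C. parapsilosis). MIC read by eye as lowest concentration without turbidity or growth button. Run in duplicate.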

Candida parapsilosis = test: Antifungal activity against Candida parapsilosis ATCC 22019 after 48 hrs by broth microdilution method; settings: Lodderomyces parapsilosis, ATCC 22019, 48 h; summary of the method: as §1
Pseudomonas aeruginosa = test: Antibacterial activity against Pseudomonas aeruginosa ATCC 27853 after 20 hrs by broth microdilution method; settings: ATCC 27853, 20 h
Summary of the method: (§2)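 MIC by two-fold dilution series (1/2 to 1/1024) of a 2048 µg/mL DMSO stock in cation-adjusted Müller-Hinton broth. Inoculum from colonies of 24 h Columbia blood agar culture, adjusted to 0.5 McFarland, diluted to 1 × 10^6 CFU/mL and added 1:1 to compound broth. Incubated 37 °C, 20 h. MIC is the lowest concentration with no turbidity or growth button, read by eye. Run in duplicate.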

Bacillus cereus = test: Antibacterial activity against Bacillus cereus ATCC 13061 after 20 hrs by broth microdilution method; settings: ATCC 13061, 20 h; summary of the method: as §2
Acinetobacter baumannii = test: Antibacterial activity against Acinetobacter baumannii ATCC 19606 after 20 hrs by broth microdilution method; settings: ATCC 19606 = CIP 70.34 = JCM 6841, 20 h; summary of the method: as §2
Escherichia coli = test: Antibacterial activity against Escherichia coli ATCC 25922 after 20 hrs by broth microdilution method; settings: ATCC 25922, 20 h; summary of the method: as §2
Enterobacter cloacae = test: Antibacterial activity against Enterobacter cloacae ATCC 49141 after 20 hrs by broth microdilution method; settings: ATCC 49141, 20 h; summary of the method: as §2
Staphylococcus aureus = test: Antibacterial activity against Staphylococcus aureus ATCC 25923 after 20 hrs by broth microdilution method; settings: ATCC 25923, 20 h; summary of the method: as §2

Row | Compound | MIC (Candida albicans) [µg/mL] | MIC (Candida parapsilosis) [µg/mL] | MIC (Pseudomonas aeruginosa) [µg/mL] | MIC (Bacillus cereus) [µg/mL] | MIC (Acinetobacter baumannii) [µg/mL] | MIC (Escherichia coli) [µg/mL] | MIC (Enterobacter cloacae) [µg/mL] | MIC (Staphylococcus aureus) [µg/mL]
1 | O=C(NNC(=S)Nc1ccc(OC(F)(F)F)cc1)c1ccc(S(=O)(=O)c2ccccc2)cc1 | 64 (≈ 129 µM) | 64 (≈ 129 µM) | 64 (≈ 129 µM) | 32 (≈ 64.6 µM) | 64 (≈ 129 µM) | 128 (≈ 258 µM) | 128 (≈ 258 µM) | 256 (≈ 517 µM)
2 | OC(Cn1cncn1)(Cn1cncn1)c1ccc(F)cc1F [FLUCONAZOLE] | – | 2 (≈ 6.53 µM) | – | – | – | – | – | –
3 | O=C(NNC(=S)Nc1ccc(OC(F)(F)F)cc1)c1ccc(S(=O)(=O)c2ccc(Br)cc2)cc1 | 64 (≈ 111 µM) | 64 (≈ 111 µM) | 64 (≈ 111 µM) | 32 (≈ 55.7 µM) | 64 (≈ 111 µM) | 128 (≈ 223 µM) | 128 (≈ 223 µM) | 512 (≈ 891 µM)
4 | COc1cc(-n2c(-c3ccc(S(=O)(=O)c4ccc(Br)cc4)cc3)n[nH]c2=S)cc(OC)c1OC | 64 (≈ 114 µM) | 16 (≈ 28.4 µM) | 64 (≈ 114 µM) | 8 (≈ 14.2 µM) | 32 (≈ 56.9 µM) | 128 (≈ 228 µM) | 128 (≈ 228 µM) | 128 (≈ 228 µM)
5 | COc1cc(NC(=S)NNC(=O)c2ccc(S(=O)(=O)c3ccc(Br)cc3)cc2)cc(OC)c1OC | 64 (≈ 110 µM) | 64 (≈ 110 µM) | 64 (≈ 110 µM) | 16 (≈ 27.6 µM) | 32 (≈ 55.1 µM) | 128 (≈ 221 µM) | 128 (≈ 221 µM) | 128 (≈ 221 µM)
6 | COc1cc(Nc2nnc(-c3ccc(S(=O)(=O)c4ccc(Br)cc4)cc3)s2)cc(OC)c1OC | 64 (≈ 114 µM) | 64 (≈ 114 µM) | 64 (≈ 114 µM) | 16 (≈ 28.4 µM) | 32 (≈ 56.9 µM) | 64 (≈ 114 µM) | 128 (≈ 228 µM) | 512 (≈ 910 µM)
7 | COc1cc(NC(=S)NNC(=O)c2ccc(S(=O)(=O)c3ccccc3)cc2)cc(OC)c1OC | 64 (≈ 128 µM) | 64 (≈ 128 µM) | 64 (≈ 128 µM) | 16 (≈ 31.9 µM) | 32 (≈ 63.8 µM) | 128 (≈ 255 µM) | 128 (≈ 255 µM) | 128 (≈ 255 µM)
8 | COc1cc(-n2c(-c3ccc(S(=O)(=O)c4ccccc4)cc3)n[nH]c2=S)cc(OC)c1OC | 64 (≈ 132 µM) | 32 (≈ 66.2 µM) | 64 (≈ 132 µM) | 16 (≈ 33.1 µM) | 32 (≈ 66.2 µM) | 128 (≈ 265 µM) | 128 (≈ 265 µM) | 128 (≈ 265 µM)
9 | O=S(=O)(c1ccccc1)c1ccc(-c2n[nH]c(=S)n2-c2ccc(OC(F)(F)F)cc2)cc1 | 128 (≈ 268 µM) | 64 (≈ 134 µM) | 64 (≈ 134 µM) | 32 (≈ 67 µM) | 32 (≈ 67 µM) | 128 (≈ 268 µM) | 128 (≈ 268 µM) | 256 (≈ 536 µM)
10 | O=S(=O)(c1ccc(Br)cc1)c1ccc(-c2n[nH]c(=S)n2-c2ccc(OC(F)(F)F)cc2)cc1 | 128 (≈ 230 µM) | 64 (≈ 115 µM) | 64 (≈ 115 µM) | 32 (≈ 57.5 µM) | 32 (≈ 57.5 µM) | 256 (≈ 460 µM) | 256 (≈ 460 µM) | 512 (≈ 920 µM)
11 | NCC[C@H](O)C(=O)N[C@@H]1C[C@H](N)[C@@H](O[C@H]2O[C@H](CN)[C@@H](O)[C@H](O)[C@H]2O)[C@H](O)[C@H]1O[C@H]1O[C@H](CO)[C@@H](O)[C@H](N)[C@H]1O [AMIKACIN] | – | – | 2 (≈ 3.42 µM) | – | – | 2 (≈ 3.42 µM) | – | 2 (≈ 3.42 µM)
12 | O=S(=O)(c1ccccc1)c1ccc(-c2nnc(Nc3ccc(OC(F)(F)F)cc3)s2)cc1 | 64 (≈ 134 µM) | 64 (≈ 134 µM) | 64 (≈ 134 µM) | 32 (≈ 67 µM) | 32 (≈ 67 µM) | 128 (≈ 268 µM) | 128 (≈ 268 µM) | 512 (≈ 1070 µM)
13 | COc1cc(Nc2nnc(-c3ccc(S(=O)(=O)c4ccccc4)cc3)s2)cc(OC)c1OC | 64 (≈ 132 µM) | 64 (≈ 132 µM) | 64 (≈ 132 µM) | 16 (≈ 33.1 µM) | 32 (≈ 66.2 µM) | 128 (≈ 265 µM) | 128 (≈ 265 µM) | 512 (≈ 1060 µM)
14 | O=S(=O)(c1ccc(Br)cc1)c1ccc(-c2nnc(Nc3ccc(OC(F)(F)F)cc3)s2)cc1 | 128 (≈ 230 µM) | 64 (≈ 115 µM) | 64 (≈ 115 µM) | 32 (≈ 57.5 µM) | 32 (≈ 57.5 µM) | 128 (≈ 230 µM) | 128 (≈ 230 µM) | 512 (≈ 920 µM)
